Reference: ChEMBL document CHEMBL4406804, “Discovery of a Potent Steroidal Glucocorticoid Receptor Antagonist with Enhanced Selectivity against the Progesterone and Androgen Receptors (OP-3633)” (J Med Chem, 2019)
In brackets after ≈: the same amount, converted by molar mass.

What was measured:
[1] = target: T1, CYP2C8 (Homo sapiens, UniProt P10632); test: Inhibition of CYP2C8 (unknown origin) at 10 uM using paclitaxel as substrate relative to control; assay type: ADME; settings: probe paclitaxel
T1 sequence (P10632 whole entry): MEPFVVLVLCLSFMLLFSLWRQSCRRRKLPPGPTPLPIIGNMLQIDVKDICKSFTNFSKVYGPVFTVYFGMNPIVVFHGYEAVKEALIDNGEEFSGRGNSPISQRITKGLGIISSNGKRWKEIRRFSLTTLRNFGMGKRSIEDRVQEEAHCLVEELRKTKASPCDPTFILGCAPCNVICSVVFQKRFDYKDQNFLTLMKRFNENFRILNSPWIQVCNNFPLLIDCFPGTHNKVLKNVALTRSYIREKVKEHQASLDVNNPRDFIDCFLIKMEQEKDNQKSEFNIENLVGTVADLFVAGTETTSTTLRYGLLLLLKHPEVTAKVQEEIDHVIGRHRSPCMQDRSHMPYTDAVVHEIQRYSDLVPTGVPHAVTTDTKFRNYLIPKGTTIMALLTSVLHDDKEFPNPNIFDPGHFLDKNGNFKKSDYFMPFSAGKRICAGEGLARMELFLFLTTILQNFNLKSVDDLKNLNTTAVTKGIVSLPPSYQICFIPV

[2] = system: Mus musculus; test: In vivo antagonist activity at glucocorticoid receptor in tumor of human HCC1806 cells xenografted in hsd:athymic Nude-Foxn1nu mouse assessed as reduction in cortisol-stimulated FKBP5 mRNA expression at 150 mg/kg, po administered as single dose via gavage and measured at 3 hrs post cortisol addition by qRT-PCR analysis (reference value: 2.3 to 4); assay type: functional
In short: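 HCC1806 TNBC xenograft tumors in mice. Cortisol 5 mg/kg given orally as a bolus to activate GR. The compound was given as a single oral gavage dose of 150 mg/kg, with vehicle controls. Tumors were collected 3 and 6 h after cortisol, and FKBP5 mRNA was measured by RT-qPCR relative to vehicle. n = 3 mice/group. One-way ANOVA with Dunnett's test versus vehicle.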

[3] = Clearance in dog at 0.5 mg/kg, iv; assay type: ADME, organism-based, Canis lupus familiaris; settings: in vivo
[4] = Cmax in mini-pig at 5 mg/kg, po; assay type: ADME, organism-based, Sus scrofa domesticus; parameters: dose 5 mg/kg, route oral; settings: in vivo
[5] = target: T2, Progesterone receptor (Homo sapiens, UniProt P06401); test: Antagonist activity at human progesterone receptor expressed in CHO-K1 cells harboring firefly luciferase gene after 20 hrs by One-Glo luciferase reporter gene assay; assay type: cell-based
T2 sequence (P06401 whole entry): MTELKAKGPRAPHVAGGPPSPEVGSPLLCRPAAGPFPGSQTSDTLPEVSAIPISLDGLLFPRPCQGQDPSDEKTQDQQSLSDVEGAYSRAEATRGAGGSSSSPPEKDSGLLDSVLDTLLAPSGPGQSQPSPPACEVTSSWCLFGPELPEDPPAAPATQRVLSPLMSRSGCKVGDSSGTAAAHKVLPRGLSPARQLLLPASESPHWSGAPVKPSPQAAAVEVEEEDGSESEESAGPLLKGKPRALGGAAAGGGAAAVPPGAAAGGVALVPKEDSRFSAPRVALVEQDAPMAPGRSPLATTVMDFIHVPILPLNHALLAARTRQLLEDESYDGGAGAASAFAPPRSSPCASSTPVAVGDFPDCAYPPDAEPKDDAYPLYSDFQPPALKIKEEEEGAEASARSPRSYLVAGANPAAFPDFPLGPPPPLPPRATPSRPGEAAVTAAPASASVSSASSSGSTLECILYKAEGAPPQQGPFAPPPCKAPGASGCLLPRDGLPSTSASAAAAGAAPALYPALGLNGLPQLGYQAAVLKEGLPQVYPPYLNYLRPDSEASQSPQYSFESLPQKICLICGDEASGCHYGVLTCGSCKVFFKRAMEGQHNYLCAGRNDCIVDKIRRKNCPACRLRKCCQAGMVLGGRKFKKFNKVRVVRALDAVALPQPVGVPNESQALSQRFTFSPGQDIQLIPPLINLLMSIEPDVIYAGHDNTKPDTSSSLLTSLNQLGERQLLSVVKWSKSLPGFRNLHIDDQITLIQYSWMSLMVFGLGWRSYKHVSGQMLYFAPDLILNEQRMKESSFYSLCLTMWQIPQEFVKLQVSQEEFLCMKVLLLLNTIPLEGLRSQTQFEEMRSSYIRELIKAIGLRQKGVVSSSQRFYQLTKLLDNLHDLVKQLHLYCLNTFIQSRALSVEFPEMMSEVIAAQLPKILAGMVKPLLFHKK
In short: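 Cell-based luciferase reporter assays for GR, AR and PR, run in agonist and antagonist modes. Potency and Emax are averages of at least two determinations, reported with SD.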

[6] = target: T3, Cytochrome P450 2C8 (Homo sapiens, UniProt P10632); test: Inhibition of CYP2C8 (unknown origin) using paclitaxel as substrate; assay type: ADME
T3 sequence (P10632 whole entry): T1 sequence (P10632 whole entry)

[7] = target: T4, Androgen receptor (Homo sapiens, UniProt P10275); test: Agonist activity at human androgen receptor in human LNCAP cells harboring firefly luciferase gene after 20 hrs by One-Glo luciferase reporter gene assay; assay type: cell-based
T4 sequence (P10275 whole entry): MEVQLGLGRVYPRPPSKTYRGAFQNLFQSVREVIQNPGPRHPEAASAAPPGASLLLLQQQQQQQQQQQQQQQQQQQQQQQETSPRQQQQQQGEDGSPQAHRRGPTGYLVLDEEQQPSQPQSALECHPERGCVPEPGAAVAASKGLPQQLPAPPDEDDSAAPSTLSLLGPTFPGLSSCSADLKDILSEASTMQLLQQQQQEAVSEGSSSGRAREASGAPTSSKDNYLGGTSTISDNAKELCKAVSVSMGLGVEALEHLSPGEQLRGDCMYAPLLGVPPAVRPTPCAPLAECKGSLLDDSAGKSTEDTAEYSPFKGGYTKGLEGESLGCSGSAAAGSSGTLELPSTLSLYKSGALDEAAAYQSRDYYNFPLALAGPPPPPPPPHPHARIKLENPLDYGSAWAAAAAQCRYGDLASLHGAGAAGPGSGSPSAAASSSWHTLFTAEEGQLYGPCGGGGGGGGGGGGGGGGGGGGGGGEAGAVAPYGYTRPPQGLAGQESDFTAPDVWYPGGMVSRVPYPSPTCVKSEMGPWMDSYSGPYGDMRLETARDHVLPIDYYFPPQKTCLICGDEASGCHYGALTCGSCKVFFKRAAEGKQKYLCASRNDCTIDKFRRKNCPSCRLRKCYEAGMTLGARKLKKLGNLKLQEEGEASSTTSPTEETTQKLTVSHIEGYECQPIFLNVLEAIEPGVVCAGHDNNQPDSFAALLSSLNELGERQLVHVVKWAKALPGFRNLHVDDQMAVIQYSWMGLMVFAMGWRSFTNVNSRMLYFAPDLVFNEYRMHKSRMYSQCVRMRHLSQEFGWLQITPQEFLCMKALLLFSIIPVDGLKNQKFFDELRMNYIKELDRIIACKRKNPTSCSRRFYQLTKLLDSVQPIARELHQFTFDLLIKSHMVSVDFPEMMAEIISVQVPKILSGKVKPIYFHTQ

[8] = Solubility of compound in PBS at pH 7.4; assay type: physicochemical

SMILES: CC#C[C@]1(O)CC[C@H]2[C@@H]3CCC4=CC(=O)CC[C@]4(C)[C@H]3[C@@H](c3ccc(N(C)C)cc3)C[C@@]21C
- inhibition at 10 µM [1]: 58%
- fold change (FC) [2]: 2.8
- clearance [3]: 10.2 mL/min/kg
- Cmax [4]: 249 ng/mL
- IC50 [5]: 1140 nM
- IC50 [6]: 8 µM
- EC50 [7]: > 2500 nM
- solubility [8]: 20.6 µM (≈ 9.18 µg/mL)
